Laboratory results reported in PMC9322249 (Journal of Food and Drug Analysis, 2017).

Columns and labels:
[1] = Oxygen radical absorption capacity; details: TEAC units; X = EO or compound
How it was run: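 Peroxyl radical (ROO) scavenging by the oils and individual components, following a published ORAC method, in triplicate. Data are mean ± SD, with significance by ANOVA/Tukey's HSD (p < 0.05).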

[2] = target: T1, lipoxygenase (LOX) (linoleate:oxygen oxidoreductase, EC 1.13.11.12) (Glycine max, UniProt P08170); experiment: Lipoxygenase; format: biochemical, Glycine max (soybean); details: soybean LOX, linoleic acid substrate, 25 °C; mean ± SD
T1 sequence (P08170 1-839): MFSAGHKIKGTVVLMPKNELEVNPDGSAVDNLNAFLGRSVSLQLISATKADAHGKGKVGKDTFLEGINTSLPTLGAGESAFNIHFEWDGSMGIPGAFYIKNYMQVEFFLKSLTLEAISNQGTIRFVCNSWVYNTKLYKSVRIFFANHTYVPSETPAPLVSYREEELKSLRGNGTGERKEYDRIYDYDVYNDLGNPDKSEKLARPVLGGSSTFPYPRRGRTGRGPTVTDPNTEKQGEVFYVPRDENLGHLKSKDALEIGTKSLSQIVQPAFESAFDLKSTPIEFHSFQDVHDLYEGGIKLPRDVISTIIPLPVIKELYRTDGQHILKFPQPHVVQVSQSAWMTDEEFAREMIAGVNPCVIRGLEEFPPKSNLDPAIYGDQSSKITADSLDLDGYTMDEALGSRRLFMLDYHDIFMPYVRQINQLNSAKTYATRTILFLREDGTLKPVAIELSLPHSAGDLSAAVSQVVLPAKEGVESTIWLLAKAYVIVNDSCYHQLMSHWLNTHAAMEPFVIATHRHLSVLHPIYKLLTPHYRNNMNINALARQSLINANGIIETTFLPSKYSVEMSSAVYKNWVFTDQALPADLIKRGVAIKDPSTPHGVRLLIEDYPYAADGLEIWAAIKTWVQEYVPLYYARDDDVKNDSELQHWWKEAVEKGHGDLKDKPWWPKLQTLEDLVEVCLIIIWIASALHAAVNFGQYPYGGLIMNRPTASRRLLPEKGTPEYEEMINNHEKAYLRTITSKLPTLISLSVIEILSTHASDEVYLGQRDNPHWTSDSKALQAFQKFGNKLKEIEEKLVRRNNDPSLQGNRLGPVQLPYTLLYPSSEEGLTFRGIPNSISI

[3] = Chelating power; details: for ChP: EDTAE units, X = EO or compound
How it was run: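 Ferrous ion chelation by essential oils and their major components, by a published method, in triplicate. Results are expressed as EDTA equivalents per volume of EO, mean ± SD, with ANOVA/Tukey's HSD (p < 0.05).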

[4] = DPPH radical scavenging capacity; details: TEAC units; X = EO or compound
How it was run: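 DPPH radical scavenging by essential oils and individual components, by a published method, in triplicate. Values are expressed as μmol TE/mL EO and given as mean ± SD, with ANOVA/Tukey's HSD at p < 0.05.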

[5] = Reducing power; details: AAE units; X = EO or compound
How it was run: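 Reduction of potassium ferricyanide by the oils and individual components, by a published method, in triplicate. Results are reported as ascorbic acid equivalents per volume of EO, mean ± SD, with ANOVA/Tukey's HSD (p < 0.05).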

[6] = ABTS radical cation bleaching assay; details: TEAC units; X = EO or compound
How it was run: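 ABTS radical cation (ABTS•+) bleaching by essential oils and their individual components, run in triplicate by a published method. Results are given as mean ± SD, compared by ANOVA with Tukey's HSD (p < 0.05).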

[7] = Thiobarbituric acid reactive substances; details: for TBARS: BHTE units, X = EO or compound
How it was run: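 TBARS formation by oxidation measured in soybean lecithin homogenate as lipid-rich medium, by a published method, in triplicate. Values are expressed as μmol BHTE/mL EO, mean ± SD, with ANOVA/Tukey's HSD (p < 0.05).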

Compound | ORAC [1] | LOX inhibitory activity, IC50 of main commercially available compounds [2] | ChP [3] | DPPH [4] | RdP [5] | ABTS [6] | TBARS [7] | Chelating power (ChP), result in words [3] | TBARS antioxidant activity, result in words [7]
CC(=O)OC1CC2CCC1(C)C2(C)C (centres unmarked) [bornyl acetate] | N/D (Activity lower than 0.05 units at a maximum assay concentration of 100 mM) | 75 ± 3 μL (Compound)/L | 0.1 ± 0.0 μmol EDTAE/mL X | N/D (Activity lower than 0.05 units at a maximum assay concentration of 100 mM) | N/D (Activity lower than 0.05 units at a maximum assay concentration of 100 mM) | N/D (Activity lower than 0.05 units at a maximum assay concentration of 100 mM) | N/D (Activity lower than 0.05 units at a maximum assay concentration of 100 mM) |  | 
CC12CCC(CC1=O)C2(C)C (centres unmarked) [camphor] | N/D (Activity lower than 0.05 units at a maximum assay concentration of 100 mM) | 422 ± 13 μL (Compound)/L | N/D (Activity lower than 0.05 units at a maximum assay concentration of 100 mM) | N/D (Activity lower than 0.05 units at a maximum assay concentration of 100 mM) | N/D (Activity lower than 0.05 units at a maximum assay concentration of 100 mM) | N/D (Activity lower than 0.05 units at a maximum assay concentration of 100 mM) | N/D (Activity lower than 0.05 units at a maximum assay concentration of 100 mM) |  | 
C=C(C)[C@H]1CC=C(C)CC1 [limonene] | 0.8 ± 0.1 μmol TE/μL X | 58 ± 5 μL (Compound)/L | 36.7 ± 2.3 μmol EDTAE/mL X | N/D (Activity lower than 0.05 units at a maximum assay concentration of 100 mM) | N/D (Activity lower than 0.05 units at a maximum assay concentration of 100 mM) | 3.6 ± 0.2 μmol TE/mL X | N/D (Activity lower than 0.05 units at a maximum assay concentration of 100 mM) |  | 
C=CC(C)(O)CCC=C(C)C (centres unmarked) [linalool] | 1.9 ± 0.1 μmol TE/μL X | 599 ± 8 μL (Compound)/L | 541.6 ± 32.7 μmol EDTAE/mL X | N/D (Activity lower than 0.05 units at a maximum assay concentration of 100 mM) | N/D (Activity lower than 0.05 units at a maximum assay concentration of 100 mM) | 0.4 ± 0.0 μmol TE/mL X | N/D (Activity lower than 0.05 units at a maximum assay concentration of 100 mM) | high ChP | 
Cc1ccc(C(C)C)cc1 [p-cymene] | N/D (Activity lower than 0.05 units at a maximum assay concentration of 100 mM) | 79 ± 5 μL (Compound)/L | 124.7 ± 9.8 μmol EDTAE/mL X | N/D (Activity lower than 0.05 units at a maximum assay concentration of 100 mM) | N/D (Activity lower than 0.05 units at a maximum assay concentration of 100 mM) | 0.6 ± 0.0 μmol TE/mL X | N/D (Activity lower than 0.05 units at a maximum assay concentration of 100 mM) | high chelating activity | 
Cc1ccc(C(C)C)c(O)c1 [thymol] | 2.1 ± 0.1 μmol TE/μL X | 23 ± 2 μL (Compound)/L | N/D (Activity lower than 0.05 units at a maximum assay concentration of 100 mM) | 34.9 ± 2.1 μmol TE/mL X | 3353.9 ± 133.4 μmol AAE/L X | 6897.1 ± 225.0 μmol TE/mL X | 869.4 ± 255.2 μmol BHTE/mL X | do not show any ChP | 
CC1=CC[C@@H](C(C)(C)O)CC1 [α-Terpineol] | 1.9 ± 0.1 μmol TE/μL X |  | 29.9 ± 1.9 μmol EDTAE/mL X | N/D (Activity lower than 0.05 units at a maximum assay concentration of 100 mM) | N/D (Activity lower than 0.05 units at a maximum assay concentration of 100 mM) | 1.1 ± 0.1 μmol TE/mL X | 15.6 ± 0.5 μmol BHTE/mL X |  | 
CC1=CC=C(C(C)C)CC1 [α-terpinene] | 0.4 ± 0.0 μmol TE/μL X |  | 385.6 ± 29.0 μmol EDTAE/mL X | 1.7 ± 0.1 μmol TE/mL X | 11,531.4 ± 637.1 μmol AAE/L X | 24.6 ± 1.2 μmol TE/mL X | N/D (Activity lower than 0.05 units at a maximum assay concentration of 100 mM) | high chelating activity | 
C=C1CC/C=C(\C)CC[C@@H]2[C@@H]1CC2(C)C [β-Caryophyllene] | 1.7 ± 0.1 μmol TE/μL X |  | 31.6 ± 2.2 μmol EDTAE/mL X | N/D (Activity lower than 0.05 units at a maximum assay concentration of 100 mM) | N/D (Activity lower than 0.05 units at a maximum assay concentration of 100 mM) | N/D (Activity lower than 0.05 units at a maximum assay concentration of 100 mM) | 76.5 ± 3.4 μmol BHTE/mL X |  | 
C=C1CCC2CC1C2(C)C (stereo not drawn) [β-Pinene] | N/D (Activity lower than 0.05 units at a maximum assay concentration of 100 mM) |  | 11.7 ± 0.7 μmol EDTAE/mL X | 0.1 ± 0.0 μmol TE/mL X | N/D (Activity lower than 0.05 units at a maximum assay concentration of 100 mM) | 0.7 ± 0.0 μmol TE/mL X | 28.9 ± 1.9 μmol BHTE/mL X |  | 
CC1=CCC(C(C)C)=CC1 [γ-terpinene] | 1.1 ± 0.1 μmol TE/μL X |  | 2.0 ± 0.1 μmol EDTAE/mL X | 2.1 ± 0.1 μmol TE/mL X | 1990.6 ± 160.2 μmol AAE/L X | 15.6 ± 0.7 μmol TE/mL X | 273.2 ± 24.4 μmol BHTE/mL X |  | strong TBARS antioxidant activity
